Shown are actives, neighbours in structure and some others; about 4.2% of the full set was active somewhere.
GAA850 FXN act = activators of GAA850 frataxin (FXN) promoter. HEK293 lucGAA850 FXN promoter luciferase reporter, 24 h; percent of 10 µM SAHA response. AID 540364. activation, % at 6 µM. actives 0.56% (n = 360,000);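 active = activation above the average of all compounds screened plus 3 SD, cutoff fixed separately per campaign, cut at about 7.5% in these data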;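 note: 0% = DMSO wells and 100% = 10 µM SAHA wells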
CTSL1 counter-1 = cathepsin L1 inhibition, PFM18AAP counter-screen; inhibition, % at 5.96 µM; AID 1906; actives 0.49% (n = 300,000); recombinant F. hepatica cathepsin L1, Z-Leu-Arg-MCA fluorescence;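 active = inhibition above the mean of all tested compounds plus 3 SD, set per screening campaign, cut at about 17% in these data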;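 note: 0% = plate median of test compound wells and 100% = 1 µM Z-Phe-Ala-diazomethylketone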
SENP1 FRET inh = SENP1 (human) catalytic domain inhibition; inhibition, % at 10 µM; Q9P0U3; actives 0.21% (n = 360,000); recombinant SENP1 catalytic domain, CyPet-SUMO1-YPet FRET cleavage;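 active = inhibition at least 30% at 10 µM, raw YFP signal under a set limit, fluorescence ratio 0.5 to 1.5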;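 note: 0% = enzyme with DMSO and 100% = no enzyme wells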
Target sequence (Q9P0U3 419-644 limits assumed): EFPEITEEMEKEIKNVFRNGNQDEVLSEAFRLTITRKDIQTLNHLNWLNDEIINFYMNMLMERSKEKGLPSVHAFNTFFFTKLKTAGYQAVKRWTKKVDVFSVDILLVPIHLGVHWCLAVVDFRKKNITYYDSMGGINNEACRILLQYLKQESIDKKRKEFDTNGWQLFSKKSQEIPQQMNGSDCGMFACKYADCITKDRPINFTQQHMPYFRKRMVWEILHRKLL
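system = hSENP1 catalytic domain, recombinant | reagent = SFCypet-SUMO1-SFYpet substrate at 25 nM | doses = one dose per compound, 10 µM, 0.5% DMSO | incubation = enzyme reaction for 50 min at room temperature, dark | measured by = FRET, CFP and YFP emission | controls = no-enzyme low, enzyme-DMSO high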
HDAC3 inhib = blocks human histone deacetylase 3 | actives 0.15% (n = 320,000) | AID 2718 | recombinant HDAC3, fluorogenic peptide/trypsin coupled, fluorescence | O15379 | inhibition, % at 8.3 µM; in the data active = inhibition above about 26%, passing the limit was not always enough
PfM18AAP inh-1 = blocks P. falciparum M18 aspartyl aminopeptidase | recombinant PfM18AAP, H-Glu-NHMec fluorogenic cleavage | inhibition, % at 7.35 µM | actives 1.2% (n = 290,000) | AID 1822;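 active = inhibition above the campaign mean inhibition over all tested compounds plus 3 SD, cut at about 28% in these data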;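 note: 0% = plate median of test compound wells and 100% = 2 mM ZnCl2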
AHR act = activates the human aryl hydrocarbon receptor; AHR-responsive luciferase reporter cells, luminescence; activation, % at 5 µM; actives 2.5% (n = 320,000); AID 2796; in the data active = activation above about 47%;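 note: 0% = vehicle wells and 100% = reference agonist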
PfM18AAP inh-2 = confirmation of Plasmodium falciparum M18 aspartyl aminopeptidase inhibitors; recombinant PfM18AAP, H-Glu-NHMec fluorogenic cleavage; inhibition, % at 7.35 µM; AID 2170; shares compounds with PfM18AAP inh-1; actives 28% (n = 2,400);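 active = mean inhibition over replicate wells above the hit cutoff set for the earlier primary screen, cut at about 29% in these data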;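 note: 0% = median of test compound wells and 100% = 2 mM ZnCl2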
CTSL1 counter-2 = Cathepsin L (human) inhibition, confirmation; shares compounds with PfM18AAP inh-1; purified cathepsin L1, Z-Leu-Arg-MCA fluorescence; inhibition, % at 5.96 µM; 2,400 tested, under 10 active;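 active = average inhibition across replicates above the hit cutoff set in the earlier primary screen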;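 note: 0% = median of test compound wells and 100% = Z-Phe-Ala-diazomethylketone 1 µM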
Target sequence (P07711 whole entry, looked up): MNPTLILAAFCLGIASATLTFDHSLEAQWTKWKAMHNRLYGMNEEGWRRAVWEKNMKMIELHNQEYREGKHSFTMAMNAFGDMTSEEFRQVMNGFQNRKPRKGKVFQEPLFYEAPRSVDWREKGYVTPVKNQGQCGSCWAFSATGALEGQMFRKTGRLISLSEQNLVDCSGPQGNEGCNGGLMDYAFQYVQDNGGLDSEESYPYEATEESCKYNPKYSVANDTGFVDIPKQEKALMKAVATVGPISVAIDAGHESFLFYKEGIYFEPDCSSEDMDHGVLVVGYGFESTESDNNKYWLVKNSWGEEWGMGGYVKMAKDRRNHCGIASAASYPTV
* hit, by the source's call; ? = inconclusive; · = no result shown.

SMILES	GAA850 FXN act	CTSL1 counter-1	SENP1 FRET inh	HDAC3 inhib	PfM18AAP inh-1	AHR act	PfM18AAP inh-2	CTSL1 counter-2
Cc1ccc2c(c1)C(c1ccccc1)N(C(=O)c1ccc(Br)o1)CC(=O)N2 (centres undefined)	-2.1	4.3	1.9	2.4	3.9	14.8	·	·
COc1cccc(OC)c1OCc1cc(C2C3CCCC=C3C(C#N)=C(N)C2(C#N)C#N)c(C)cc1C (centres undefined)	1.8	-4.7	-21.8	9.7	36.2*	6.9	-53.7	-4.3
O=C(NC1CCC(O)CC1)c1ccc(-c2ccc([N+](=O)[O-])cc2)o1 (centres undefined)	2.8	9.5	3.0	3.6	33.4*	4.6	-119.7	2.9
COc1ccc(CN(C)C(=O)CCCNC(=O)c2ccc(Cl)cc2)cc1	1.5	-3.1	0.2	1.6	1.6	-0.8	·	·
CC(O)(c1ccc(F)c(F)c1)c1nc(-c2cc3ccccc3o2)cs1 (centres undefined)	1.2	·	1.5	·	·	·	·	·
O=C1Nc2ccccc2/C1=N\N=C\c1ccc(O)c(O)c1	2.1	6.0	4.0	8.4	48.3*	19.4	47.3*	11.0
CCn1c(/C=N/n2cnnc2)nc2ccccc21	2.0	1.1	1.1	-20.8	47.6*	1.4	-42.0	-5.3
COc1ccccc1CNc1ccc(CNc2ncn[nH]2)cc1	-1.1	2.6	-1.6	6.6	32.6*	3.8	-16.7	1.0
Cc1[nH]c2ccccc2c1/C=N/Nc1ccc([N+](=O)[O-])cc1	2.6	1.0	22.1	7.3	34.4*	0.1	-41.0	2.1
Cc1cccc(N(C(=O)c2snc(C(N)=O)c2N)C(C(=O)NCC2CCCO2)c2c[nH]c3ccccc23)c1 (centres undefined)	1.1	1.6	-7.6	11.0	-4.3	9.3	·	·
Cc1nnc(SCC(=O)NNC(=O)CC#N)[nH]c1=O	1.3	-2.4	-1.3	3.2	42.7*	4.7	27.6	3.9
C/C(=N\NC(=O)c1cc(-c2cccc(OC(C)C)c2)nc2ccccc12)c1cccnc1	0.8	·	1.1	8.1	2.3	·	·	·
CC1(C)Cc2c(sc(NC(=O)C(=O)NCCCN3CCOCC3)c2C#N)CO1	1.6	0.5	1.9	7.0	49.0*	1.9	-3.5	4.5
CC(=O)Oc1ccc(C(=O)O)cc1OC(C)=O	0.5	-2.9	1.6	-3.1	70.2*	0.0	50.4*	-5.4
CN1/C(=C\C(=O)COC(=O)c2ccc(O)c(O)c2)C(C)(C)c2ccccc21	·	-1.1	·	-4.3	45.3*	0.4	6.2	-2.2
CC(C)C(c1nnnn1Cc1ccc(F)cc1)N1CCN(c2ccc(O)cc2)CC1 (centres undefined)	-1.0	-4.0	0.4	-1.4	31.9*	2.7	-11.4	0.5
Cn1c(N/N=C/c2c[nH]c3ccccc23)nc2ccccc21	2.0	3.5	-2.1	10.5	54.0*	56.2*	7.1	5.3
COc1cccc(-n2c(CCn3nc(C)c([N+](=O)[O-])c3C)n[nH]c2=S)c1	2.2	-1.1	0.4	6.8	31.8*	-2.0	1.6	-0.3
O=[N+]([O-])c1cc(C=Nc2cccc3c(O)cccc23)ccc1Cl	·	2.1	·	-26.6	39.3*	24.5	-29.3	-1.6
Cc1[nH]nc2c1[C@@H](c1ccccc1[N+](=O)[O-])C(C#N)=C(N)O2	0.7	-5.9	-66.9	2.2	35.9*	15.8	10.3	2.8
O=c1[nH]c(/C=C\c2ccc(O)c(O)c2)nc(O)c1[N+](=O)[O-]	0.6	·	2.1	6.7	77.9*	·	75.8*	4.2
COc1cc(OC)c(OC)cc1/C=N/n1c(COc2ccccc2)n[nH]c1=S	-2.5	1.6	0.6	2.9	33.5*	4.8	-0.6	1.0
O=C1CCS/C(=N\N=C\c2ccc(Cl)cc2Cl)N1	0.9	1.1	0.2	9.8	24.4	-6.2	·	·
C=CCn1c(-c2ccc(OC)c(OC)c2)n[nH]c1=S	0.4	5.0	1.6	5.1	35.5*	-0.4	-27.2	-1.6
CC(=O)C1=C(c2ccccc2)NC(=S)NC1c1cc(Cl)c(OC(C)C)c(Cl)c1 (centres undefined)	2.9	1.9	-1.1	2.4	-13.0	-3.4	·	·
SMILES	GAA850 FXN act	CTSL1 counter-1	SENP1 FRET inh	HDAC3 inhib	PfM18AAP inh-1	AHR act	PfM18AAP inh-2	CTSL1 counter-2
Cc1ccc(Nc2n[nH]c(C)c2[N+](=O)[O-])cc1	4.4	-1.8	3.1	1.2	2.4	37.0	·	·
CSc1nc(-c2ccco2)nn1C(=O)c1ccc(C)cc1	-0.4	2.5	6.0	?	-3.2	-1.8	·	·
COCCN=c1scc(-c2ccco2)n1/N=C/c1ccc(O)c(O)c1O	4.6	0.7	13.9	9.0	35.8*	-4.9	4.8	-1.9
Clc1ccc(C2Nc3cccc4cccc(c34)N2)cc1Cl	0.8	-2.2	5.4	0.2	35.8*	36.2	-23.7	-4.6
Cc1ccccc1Nc1nc(N)nc(CN2CCN(C(=O)c3ccccc3)CC2)n1	-0.6	-0.6	-1.7	0.5	3.2	2.8	·	·
CN(C)c1cccc2c(C=C(C#N)C#N)ccc(N(C)C)c12	4.4	6.7	-10.1	-4.8	6.1	17.9	·	·
NC(=O)N/N=C\c1cc(Br)ccc1O	-0.7	-0.2	-38.8	-2.0	0.1	27.9	·	·
COc1cc(/C=C/c2cc(C(=O)O)c3ccccc3n2)cc(OC)c1O	-0.9	4.2	-3.2	6.2	50.6*	0.3	17.7	2.2
Cc1cccc(C(=O)NNC(=O)c2ccco2)c1O	5.0	-1.1	-1.4	11.6	32.3*	2.1	10.3	-1.3
COc1ccc(Br)cc1/C=N/n1c(COc2ccccc2)n[nH]c1=S	0.8	0.5	3.1	-3.7	13.1	5.5	·	·
COCCNC(=O)C1(C)CCN(C(=O)c2ccc3c(c2)C(C)(C)CCC3(C)C)C1 (centres undefined)	0.1	·	2.5	·	·	·	·	·
CC(C)Nc1nc(NCc2ccccc2)c2sccc2n1	0.1	·	2.0	·	·	·	·	·
Cc1ccc(-c2csc(Nc3ccccn3)n2)cc1	-1.3	0.3	1.1	4.5	7.1	42.7	·	·
Cc1nnc(N/N=C/c2cccc(OCc3ccc(Cl)c(Cl)c3)c2)n1N	2.2	2.4	0.5	-2.0	49.1*	33.2	-36.9	4.4
O=C(Nn1cnnc1)c1ccc(Cl)cc1[N+](=O)[O-]	0.8	6.0	-19.5	-1.6	24.6	0.5	·	·
O=C(CSc1nnc2ccc(-c3cccnc3)nn12)Nc1ccc(F)cc1F	2.7	-2.2	-6.4	-4.1	6.2	78.9*	·	·
COC(=O)C1=C(C)NC2=C(C(=O)CCC2)C1c1cn(Cc2ccc(Cl)cc2Cl)nc1-c1ccccc1 (centres undefined)	5.3	4.6	-38.0	-5.4	1.6	4.1	·	·
C[C@H](CO)N1C[C@H](C)[C@H](CN(C)Cc2ccncc2)Oc2cc(-c3ccccc3F)ccc2S1(=O)=O	-4.0	·	-0.6	·	·	·	·	·
CCOCCCn1c(=O)c2ccccc2n2c(=S)[nH]nc12	-0.1	-0.6	-0.9	19.7	46.0*	3.5	21.9	-2.6
CC(C)Nc1ncnc2c1ncn2[C@H]1CN(Cc2ccc(F)cc2)C[C@@H](CO)O1	-1.7	·	3.1	·	·	·	·	·

Source: PubChem
